# Published values pooled from the literature.
# Each line is one published result; the experiments were not run side by side.
SMILES,species,medium,route,dose,notes,Tmax [h]
CCc1nc(C(N)=O)c(Nc2ccc(N3CCC(N4CCN(C)CC4)CC3)c(OC)c2)nc1NC1CCOCC1,human,plasma,oral,200 mg,"multiple doses, patients",5.92
CC(C)(C)OC[C@@H]1C(=O)NCCN1C(=O)C[C@H](N)Cc1cc(F)c(F)cc1F,male human,plasma,oral,5 mg,"multiple doses, steady state",2
C#C[C@]1(COP(=O)(O)OP(=O)(O)OP(=O)(O)O)O[C@@H](n2cnc3c(N)nc(F)nc32)C[C@@H]1O,human,plasma,oral,100 mg,single dose,24
c1cnc2ccc(Nc3nc(NC4CC4)c4nc[nH]c4n3)cc2c1,human,plasma,oral,100 mg/m²,patients,5.7
Cc1nc(NC(=O)N2CCC[C@H]2C(N)=O)sc1-c1ccnc(C(C)(C)C(F)(F)F)c1,human,plasma,oral,270 mg,patients,2.02
CC(C)[C@](O)(c1ccc2cc(OC(F)F)c(OC(F)F)cc2c1)c1c[nH]nn1,female human,plasma,oral,600 mg,single dose,2.5
CCO[C@H]1CCN(Cc2c(OC)cc(C)c3[nH]ccc23)[C@H](c2ccc(C(=O)O)cc2)C1,human,plasma,oral,100 mg,"multiple doses, twice daily, patients",1.53
CC(C)(Sc1ccncc1-c1ccc(C#N)c2ccccc12)C(=O)O,male human,plasma,oral,20 mg,"single dose, fasted, healthy volunteers",0.5
COc1ccc([C@@H]2CN(C(=O)[C@@H](O)CO)C[C@@]2(C)[C@@H](C)O)cc1OC1CN(c2ccc(C)cn2)C1,human,plasma,oral,30 mg,"single dose, healthy volunteers",3.88
C[C@@H](Nc1cc(F)cc(F)c1)c1cc(C(=O)N(C)C)cc2c(=O)cc(N3CCOCC3)oc12,human,plasma,oral,180 mg,"single dose, patients",1.98
C=CC(=O)N1CCC(Oc2cc3c(Nc4ccc(Cl)c(Cl)c4F)ncnc3cc2OC)CC1,human,plasma,oral,16 mg,"single dose, fasted",1.26
Oc1cc(O)c2c(c1)O[C@@H](c1ccc(O)c(O)c1)[C@@H](O)C2,human,plasma,oral,100 mg,single dose,1
CC(C)[C@H](N)C(=O)NCCCS(=O)(=O)O,human,plasma,oral,256.5 mg,"multiple doses, twice daily, fasted",0.5
C=CC(=O)N(C)CCOc1c(N)ncnc1-c1cc(F)cc(NC(=O)c2ccc(C3CC3)cc2F)c1C,human,blood,oral,600 mg,"single dose, healthy volunteers",1.02
Cc1nc(-c2cn3c(n2)-c2ccc(-c4cnn(C(C)(C)C(N)=O)c4)cc2OCC3)n(C(C)C)n1,human,plasma,oral,6 mg,patients,2.05
CCCOc1ccc([C@H]2CNC(=O)N2c2ccc3[nH]cnc3c2)cc1,human,plasma,oral,200 mg,"single dose, fed, healthy volunteers",2
COc1cc(N2CCC(N3CCN(C)CC3)CC2)ccc1Nc1ncnc(Nc2ccccc2S(=O)(=O)C(C)C)n1,human,plasma,oral,25 mg,"multiple doses, patients",2.48
CO[C@H]1/C=C\C=C(/C)C(=O)NC2=CC(=O)C(NCCN(C)C)=C(C[C@@H](C)C[C@H](OC)[C@H](O)[C@@H](C)/C=C(\C)[C@@H]1OC(N)=O)C2=O,human,plasma,intravenous,27 mg/m²,"patients, infusion",0.9
CCCCOC(=O)N1CCN(C(=O)[C@H](CP(=O)(O)O)NC(=O)c2cc(N3CC[C@H](OC)C3)nc(-c3ccccc3)n2)CC1,human,plasma,subcutaneous,16 mg,single dose,0.733
O=C(Nc1c(Cl)cncc1Cl)c1ccc(OC(F)F)c(OCC2CC2)c1,human,plasma,oral,0.375 mg,"multiple doses, once daily",0.75
Nc1cc(C(F)(F)F)c(-c2cc(N3CCOCC3)nc(N3CCOCC3)n2)cn1,human,plasma,oral,25 mg/day,patients,1
CS(=O)(=O)CCC#N,human,plasma,oral,1000 mg,"single dose, fasted",1.5
CC(C)(O)c1ccccc1-c1ccc2[nH]c(/C=C/c3ccc(C(F)(F)F)cc3)nc2c1,male human,plasma,oral,60 mg,"single dose, fasted",3.98
C[C@@]1(c2cc(NC(=O)c3ccc(C#N)cn3)ccc2F)C=CSC(N)=N1,human,plasma,oral,10 mg,single dose,0.88
CNCC[C@H](Oc1cccc2ccccc12)c1cccs1,female human,plasma,oral,30 mg,"multiple doses, once daily",4.7
COc1ccc(Oc2cc(N(C)CCOc3ccc(CC4SC(=O)NC4=O)cc3)ncn2)cc1 (centres unmarked),male human,plasma,oral,0.5 mg,"multiple doses, once daily, steady state",0.67
CC(C)n1cc(C#N)c2cc(-n3cc(C(=O)O)cn3)ccc21,human,plasma,oral,200 mg,"single dose, fed, healthy volunteers",5
O=C(O)C[C@H](O)C[C@H](O)/C=C/c1c(C2CC2)nc2ccccc2c1-c1ccc(F)cc1,human,plasma,oral,2 mg,"single dose, fed, healthy volunteers, tablet",1.13
NS(=O)(=O)NCCNc1nonc1C(=NO)Nc1ccc(F)c(Br)c1,human,plasma,oral,400 mg,"multiple doses, twice daily, steady state, patients",2
CO[C@@H]1[C@H](OC(=O)N2CC(CCN3CCOCC3)C2)CC[C@]2(CO2)[C@H]1[C@@]1(C)O[C@@H]1CC=C(C)C,human,plasma,subcutaneous,1.2 mg,"single dose, healthy volunteers",0.25
Cn1cc(-c2ccc(S(=O)(=O)[C@@H]3C[C@@H](C(=O)NC4(C#N)CC4)N(C(=O)C4(C(F)(F)F)CC4)C3)c(C(F)(F)F)c2)cn1,human,plasma,oral,3 mg,"single dose, fasted, healthy volunteers",5
CCc1nc2c(C)cc(N3CCN(CC(=O)N4CC(O)C4)CC3)cn2c1N(C)c1nc(-c2ccc(F)cc2)c(C#N)s1,human,plasma,oral,150 mg,"fed, healthy volunteers",1
